Laboratory results published in ChEMBL document CHEMBL1150614, “Novel cytotoxic oxygenated C29 sterols from the Colombian marine sponge Polymastia tenax” (J Nat Prod, 2002).
In brackets after ≈: the same amount, converted by molar mass.

Legend:
Settings in all cases: read-out: LC50 (the source's name)
[1] = Cytotoxicity against human H116 cells; assay type: functional
How it was run: (§1)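 In vitro cytotoxicity assay against the cell line named; values reported as IC50 in µg/mL.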

[2] = Cytotoxicity against mouse MS1 cells; assay type: cell-based; how it was run: as §1
PC-3 = assay: Cytotoxicity against human PC3 cells; assay type: functional; how it was run: as §1
A549 = assay: Cytotoxicity against human A549 cells; assay type: functional; how it was run: as §1
HT-29 = assay: Cytotoxicity against human HT-29 cells; assay type: functional; how it was run: as §1

Work on `CC[C@H](CC[C@@H](C)[C@H]1CCC2=C3[C@H](O)[C@@H]4O[C@@]45C[C@@H](O)CC[C@]5(C)[C@H]3CC[C@@]21C)C(C)C` yielded a CC50 [1] of 1 µg/mL (≈ 2.25 µM), a CC50 [2] of 0.5 µg/mL (≈ 1.12 µM) and a CC50 (PC-3) of 1 µg/mL (≈ 2.25 µM). For the same compound, the CC50 (A549) was 5 µg/mL (≈ 11.2 µM) and the CC50 (HT-29) was 1 µg/mL (≈ 2.25 µM).
With `CC[C@H](CC[C@@H](C)[C@H]1CC[C@H]2C3=C(CC[C@]12C)[C@@]1(C)CC[C@H](O)C[C@@]12O[C@H]2[C@H]3O)C(C)C` (relative stereo) the CC50 [1] was 1 µg/mL (≈ 2.25 µM), the CC50 [2] was 0.5 µg/mL (≈ 1.12 µM) and the CC50 (PC-3) was 1 µg/mL (≈ 2.25 µM). It also gave a CC50 (A549) of 1 µg/mL (≈ 2.25 µM) and a CC50 (HT-29) of 1 µg/mL (≈ 2.25 µM).
